H9c2 protect: protects H9c2 cardiomyocytes from peroxide injury; 0.63% of 360,000 active; protection from H2O2 cell death, % at 20 µM; AID 588492; H2O2 injury protection, ATPLite, 2 h;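 active = compounds giving at least 50% protection of heart cells from peroxide-induced death in the single-dose screen, raw or plate-pattern-corrected value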;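 note: 0% = DMSO wells with peroxide and 100% = DMSO wells without peroxide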
T cruzi repl: blocks replication of Trypanosoma cruzi. inhibition, % (test concentration not listed). T. cruzi beta-gal in NIH3T3, luminescence, 90 h. 1.4% of 300,000 active;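 active = mean inhibition across valid replicates above about 55%, limit read from the data; inconclusive = mean below that limit but half or more replicates reach it; inactive = mean below it, under half of replicates reach it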;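 note: signal also drops with host cell toxicity which is not excluded here; 0% = plate median of DMSO wells and 100% = zero luminescence signal; higher percent means less beta-gal luminescence so fewer parasites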
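Material: NIH/3T3 host cells with β-galactosidase reporter T. cruzi; Input: 5,000 host fibroblasts per well; Medium: DMEM, 2% fetal bovine serum; Compound: 50 nL DMSO compound solution per well; Schedule: 3 h host attachment, then at least 90 h co-culture; Detection: luminescent β-galactosidase signal after 60 min lysis.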
Fh CTSL1 inh: cathepsin L1 inhibition, PFM18AAP counter-screen. recombinant F. hepatica cathepsin L1, Z-Leu-Arg-MCA fluorescence. inhibition, % at 5.96 µM. 0.49% of 300,000 active;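 active = inhibition above the mean of all tested compounds plus 3 SD, set per screening campaign, cut at about 17% in these data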;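 note: 0% = plate median of test compound wells and 100% = 1 µM Z-Phe-Ala-diazomethylketone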
pCIP destab: lowers stability of the mouse p/CIP coactivator protein. AID 1984. F442A p/CIP-EGFP cells, EGFP fluorescence, 16 h. 0.01% of 290,000 active. decrease of EGFP signal, % at 10 µM. Q05BA5;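 active = EGFP signal decrease of at least 30% at 10 µM or well 3 SD below plate mean, unless failing retest; inactive = the rest, including hits failing retest or dose response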
PP5 primary: PP5 (human) phosphatase inhibition; P53041; purified PP5c, OMFP substrate fluorescence; inhibition, % at 6.7 µM; 0.18% of 320,000 active; AID 1987;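 active = inhibition above the campaign's mean inhibition across all tested compounds plus 3 SD, cut at about 9.5% in these data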;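 note: 0% = DMSO only and 100% = 100 µM cantharidin control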
Target sequence (P53041 whole entry, looked up): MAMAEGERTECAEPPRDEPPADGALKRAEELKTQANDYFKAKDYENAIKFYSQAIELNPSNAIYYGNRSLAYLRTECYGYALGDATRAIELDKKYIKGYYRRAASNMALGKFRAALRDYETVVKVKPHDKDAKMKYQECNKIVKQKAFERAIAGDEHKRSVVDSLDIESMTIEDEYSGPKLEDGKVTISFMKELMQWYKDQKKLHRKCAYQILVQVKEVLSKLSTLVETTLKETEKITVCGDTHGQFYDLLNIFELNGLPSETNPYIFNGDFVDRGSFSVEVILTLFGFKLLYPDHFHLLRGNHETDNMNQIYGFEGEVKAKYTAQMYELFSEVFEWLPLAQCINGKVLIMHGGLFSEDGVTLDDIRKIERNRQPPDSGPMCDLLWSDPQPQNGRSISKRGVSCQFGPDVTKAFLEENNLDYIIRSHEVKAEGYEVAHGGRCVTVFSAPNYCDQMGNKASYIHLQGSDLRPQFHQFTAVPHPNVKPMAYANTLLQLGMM
GASC-1 inh: blocks human GASC-1 demethylase activity. Q9H3R0. GST-JMJD2C(1-420) H3K9me3 demethylation, DELFIA europium. inhibition, % at 2.35 µM. 0.069% of 330,000 active. AID 2099;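 active = more than half of a compound's replicate wells show inhibition beyond 50%, single wells judged on their own value; inconclusive = some, but no more than half, of replicates pass 50% inhibition; inactive = no replicate passes 50% inhibition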;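 note: signal counts dimethyl H3K9 product captured on neutravidin plate; 0% = median of DMSO wells and 100% = 0.3 times that DMSO median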
Numbers without * were called inactive; ? = inconclusive; . = not tested or not shown. A selection: hits, their analogues and other compounds. The true share with any hit is near 2.4%.

SMILES | H9c2 protect | T cruzi repl | Fh CTSL1 inh | pCIP destab | PP5 primary | GASC-1 inh
CCOC(=O)c1c(S(=O)(=O)NCC2CCN(Cc3cccc(F)c3)CC2)c(C)n(C)c1C | -1 | 25 | 44* | 1 | 1 | 7
Cc1nn(C)cc1C(C(=O)NC1CCCCC1)N(C(=O)Cc1cccs1)c1ccc(Cl)cc1 (configuration not stated) | 55* | -9 | 0 | -1 | -1 | 5
O=C(NNC(=O)C(c1ccccc1)c1ccccc1)c1ccccn1 | 51* | 44 | 1 | 1 | 0 | 23
Cc1cc(NC(=O)C23CC4CC(C2)CC(n2cnc([N+](=O)[O-])n2)(C4)C3)no1 | 6 | 55* | 2 | -5 | 2 | -2
Cc1nc2c(c(C)nn2-c2ccccc2)c(C)c1CCC(=O)NCCCOC(C)C | -1 | 10 | 2 | -2 | 1 | -24
NC(=O)c1ccc(NC(=O)CSC(=O)c2ccccc2)cc1 | 2 | . | . | . | . | 1
O=C(CCN1CCN(c2ccccc2)CC1)c1ccc(Br)cc1 | -12 | 62* | 8 | 6 | -9 | -3
CCCCN(CCCC)S(=O)(=O)c1ccc(C(=O)Nc2nnc(CSC)o2)cc1 | 50* | 52 | 4 | -5 | 0 | 0
O=C(O)CNC(=O)C1COc2ccccc2O1 (configuration not stated) | 9 | -8 | 5 | -15 | 1 | -5
CCOc1ccccc1C(=O)Nc1cccc2cccnc12 | -10 | 15 | 5 | 5 | 2 | -13
CC(=O)N(c1ccccc1C)C1CCCC1 | 19 | -4 | 6 | 10 | -2 | 7
CCn1nnc(NC(=O)c2ccc([N+](=O)[O-])o2)n1 | -7 | 61* | -3 | -16 | -2 | 5
CN1C(=O)CS(=O)c2ccc(C(=O)NCCC3=CCCCC3)cc21 (configuration not stated) | -10 | -10 | -1 | 1 | 0 | -13
CC(C)n1nnnc1SCC(=O)NC1CCCC1 | 4 | 4 | -1 | 14 | 2 | 3
COc1cc2nc(N(CCN(C)C)C(=O)c3ccc4ccccc4c3)sc2cc1OC | 1 | 32 | -2 | -7 | -3 | -20
CCOC(=O)C1CCCN(CCC(=O)Nc2cc(OC)ccc2OC)C1 (configuration not stated) | -5 | 0 | 3 | -9 | -2 | -24
FC(F)(F)c1cccc(NC(=S)N(CCCN2CCCC2)Cc2cccn2Cc2ccc(Cl)cc2)c1 | -18 | 71* | 3 | 2 | 5 | -11
Cc1cc(OCCN2CCN(S(=O)(=O)c3ccccc3F)CC2)ccc1C(C)C | -17 | . | . | . | 5 | -5
COc1ccc(CCNC(=O)c2coc(=O)c(Br)c2)cc1 | . | -9 | -1 | 0 | 2 | 19
CCN1C(Nc2ccccc2)=NC[C@@H]1CC(C)C | 0 | -4 | 1 | -7 | 3 | -4
CCCc1ccc(C(O)c2ncc(-c3ccc(OC)cc3)[nH]2)cc1 (configuration not stated) | -6 | . | . | . | . | .
COc1cccc(-c2cc(NC=O)c3ncc(-c4ccc(C(C)=O)cc4)n3c2)c1 | 34 | . | . | . | . | .
O=C(C[C@H]1C[C@H](C(=O)N2CCCCC2)[C@@]2(CCc3ccccc3)c3[nH]c4ccc(Cl)cc4c3CCN2C1=O)NCc1cccc(C(F)(F)F)c1 | -3 | . | . | . | . | .
CCCc1ccc(-c2cc(C(=O)N/N=C/c3ccc([N+](=O)[O-])o3)c3ccccc3n2)cc1 | -35 | 61* | 3 | -11 | 0 | 4
COc1ccccc1N(CC(=O)N1CCN(c2ccccc2)CC1)S(=O)(=O)c1ccc(C)cc1 | 0 | -6 | -1 | -8 | 1 | -16
SMILES | H9c2 protect | T cruzi repl | Fh CTSL1 inh | pCIP destab | PP5 primary | GASC-1 inh
CCCCNC(=O)CC1N=C2c3ccccc3N=C(SCC(=O)Nc3ccc(OC)cc3)N2C1=O (configuration not stated) | 0 | 1 | 0 | 46* | 1 | 1
Cn1c(=O)c2[nH]c(C3CC3)nc2n(C)c1=O | 18 | . | . | . | . | .
C/C(=N\NC(=O)c1nnn(-c2nonc2N)c1CN(C)c1ccccc1)c1ccccc1O | 57* | 64* | 4 | -6 | 5 | 19
COc1cc(OC)cc(-c2cc3nc(C)c(CCC(=O)NC(C)CCc4ccco4)c(C)n3n2)c1 (configuration not stated) | 16 | 65* | 1 | -8 | 4 | 7
CCc1ccc2[nH]c(=O)c(C3C(C#N)=C(N)Oc4c3ccc3cccnc43)cc2c1 (configuration not stated) | 64* | 59* | 6 | 3 | 1 | 1
COc1cc(-c2cc(NC=O)c3ncc(-c4ccccc4)n3c2)cc(OC)c1OC | 96* | . | . | . | . | .
CCOC1=C2[C@@H](CN(S(=O)(=O)c3ccc(C)cc3)[C@H]2c2ccccc2F)[C@H]2C(=O)NC(=O)[C@H]2C1 | 2 | . | . | . | . | .
Cc1nnc(SCC(=O)Nc2ccc(S(N)(=O)=O)cc2)n(N)c1=O | 14 | . | . | . | . | 8
Clc1ccc(N/N=C/c2cccnc2)cc1 | -7 | 46 | 17* | 4 | -5 | -6
CCN1CCN(CC(O)COC(c2ccccc2)c2ccccc2C)CC1 (configuration not stated) | 3 | 11 | -3 | -6 | 2 | 9
COc1ccc(-c2cn(-c3ccc(Br)cc3)c3[n+]2CCS3)cc1 | -17 | 29 | 0 | 14 | -3 | 4
COc1ccc(C2CC(c3ccccc3)=NN2C(=O)COC(=O)c2cccc(S(=O)(=O)N3CCOCC3)c2)cc1 (configuration not stated) | 0 | 72* | 0 | 2 | 0 | -10
Cc1ccc(OCCCCNC2CCCCC2)c(C)c1 | 18 | 55* | 1 | -10 | 1 | -10
CCN(CC)c1ccc(/C=C/c2cccc[n+]2C)c(OC)c1 | -13 | 66* | 10 | -728 | 3 | -21
CC1CCN(C(=O)COC(=O)c2n[nH]c(=O)c3ccccc23)CC1 | 62* | . | . | . | -1 | 16
O=S(=O)(c1ccccc1)N1CCN(c2nc(-c3cccnc3)nc3ccccc23)CC1 | 58* | . | . | . | . | .
Oc1c(Br)cc(Br)cc1/C=N/n1c(-c2ccccc2)n[nH]c1=S | 32 | 3 | -9 | 13 | -1 | 9
CN(CC(=O)Nc1cccc(F)c1)C(=O)c1cc(S(=O)(=O)N2CCN(c3ccccc3)CC2)ccc1Cl | -6 | . | . | . | 7 | 0
